Data published in ChEMBL document CHEMBL1275290, “4-Aminoquinoline derived antimalarials: synthesis, antiplasmodial activity and heme polymerization inhibition studies” (Eur J Med Chem, 2010).

What was measured:
Plasmodium falciparum [1] = test: Antimalarial activity against chloroquine-resistant Plasmodium falciparum Dd2 after 72 hrs by SYBR Green I fluorescence based method; type: functional, organism-based; conditions: Dd2, 72 h
Outline: (§1)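 Asynchronous continuous P. falciparum cultures diluted with uninfected erythrocytes in RPMI-1640 + 0.5% Albumax II to 0.2% parasitemia, 2% hematocrit. Compounds from 10 mM DMSO stock diluted in medium (0.1 nM–100 range). 72 h incubation under standard culture conditions; SYBR Green I fluorescence read (ex 497/em 520 nm). Triplicate experiments; IC50 from variable-slope sigmoidal dose–response fits.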

[2] = Binding affinity to hematin measured as association constant for 1:1 (hematin-compound) complex formation at pH 7.5
Outline: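 Spectrophotometric titration of hematin with compound in 40% aqueous DMSO, 20 mM HEPES, pH 7.5, 25 °C; hematin held in monomeric state. Association constant for 1:1 compound:hematin complex; means ± SD from at least three experiments in duplicate.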

Plasmodium falciparum [3] = test: Resistance index, ratio of IC50 for chloroquine-resistant Plasmodium falciparum Dd2 to IC50 for chloroquine-sensitive Plasmodium falciparum D6; type: functional
Outline: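 Ratio of Dd2 IC50 to D6 IC50, each from the 72 h SYBR Green I growth assay (0.2% parasitemia, 2% hematocrit, RPMI-1640 + 0.5% Albumax II), triplicate, IC50 from variable-slope sigmoidal fits.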

[4] = Inhibition of beta-hematin polymerization by UV spectrophotometry based BHIA assay relative to untreated hemin control; type: functional
Outline: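 IC50 expressed as millimolar equivalents of compound relative to hemin needed to block beta-hematin formation by 50%. Triplicate readings converted to percent inhibition versus drug-free hemozoin control; IC50 from sigmoidal dose-response non-linear regression. Means ± SD from at least three experiments in duplicate.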

Plasmodium falciparum [5] = test: Antimalarial activity against chloroquine-sensitive Plasmodium falciparum D6 after 72 hrs by SYBR Green I fluorescence based method; type: functional, organism-based; conditions: D6, 72 h; outline: as §1

SMILES	IC50 (Plasmodium falciparum [1])	log Ks [2]	Ratio IC50 (Plasmodium falciparum [3])	IC50 [4]	IC50 (Plasmodium falciparum [5])
CCN(CC)C(=S)NCCCNc1ccnc2cc(Cl)ccc12	125 nM	5.34	1.21	0.15 mMequiv	103 nM
S=C(NCCCNc1ccnc2cc(Cl)ccc12)NC1CC1	14.1 nM	5.67	0.59	0.11 mMequiv	23.9 nM
S=C(NCCCNc1ccnc2cc(Cl)ccc12)N1CCCCC1	104 nM	5.24	0.99	0.29 mMequiv	104 nM
S=C(NCCCNc1ccnc2cc(Cl)ccc12)N1CCCC1	142 nM	4.98	1.11	0.35 mMequiv	128 nM
CC(C)N(C(=S)NCCCNc1ccnc2cc(Cl)ccc12)C(C)C	202 nM	4.95	1.25	0.33 mMequiv	161 nM
S=C(NCCCNc1ccnc2cc(Cl)ccc12)NCCCNc1ccnc2cc(Cl)ccc12	280 nM	5.38	2.18	0.27 mMequiv	128 nM
CCN(CC)CCCC(C)Nc1ccnc2cc(Cl)ccc12 (configuration not stated) [CHLOROQUINE]	–	–	–	0.17 mMequiv	–
S=C(NCCCNc1ccnc2cc(Cl)ccc12)Nc1ccc(Cl)cc1	–	4.23	–	0.48 mMequiv	234 nM
CN1CCN(C(=S)NCCCNc2ccnc3cc(Cl)ccc23)CC1	68.4 nM	4.98	1.16	0.35 mMequiv	59.1 nM
S=C(NCCCNc1ccnc2cc(Cl)ccc12)N1CCN(c2ccccc2)CC1	50.5 nM	5.37	1.76	0.17 mMequiv	28.7 nM
S=C(NCCCNc1ccnc2cc(Cl)ccc12)N1CCNCC1	778 nM	4.46	2.33	0.69 mMequiv	333 nM
CN(C)C(=S)NCCCNc1ccnc2cc(Cl)ccc12	–	4.87	–	0.55 mMequiv	140 nM
S=C(NCCCNc1ccnc2cc(Cl)ccc12)N1CCOCC1	556 nM	4.94	3.08	0.34 mMequiv	180 nM
CNC(=S)NCCCNc1ccnc2cc(Cl)ccc12	213 nM	4.57	1.2	0.66 mMequiv	177 nM
